Test results reported in ChEMBL document CHEMBL1131611, “N-(Iodopropenyl)-octahydrobenzo[f]- and -[g]quinolines: synthesis and adrenergic and dopaminergic activity studies” (J Med Chem, 1998).

What was measured:
Type in all cases: cell membranes, Membrane
[1] = biological target: T1, Adrenergic receptor alpha-2 (Rattus norvegicus, UniProt P22086+P19328+P22909); assay: Inhibition of specific binding of [3H]rauwolscine to Alpha-2 adrenergic receptor in rat cortical membranes
T1 sequence (P22086 whole entry): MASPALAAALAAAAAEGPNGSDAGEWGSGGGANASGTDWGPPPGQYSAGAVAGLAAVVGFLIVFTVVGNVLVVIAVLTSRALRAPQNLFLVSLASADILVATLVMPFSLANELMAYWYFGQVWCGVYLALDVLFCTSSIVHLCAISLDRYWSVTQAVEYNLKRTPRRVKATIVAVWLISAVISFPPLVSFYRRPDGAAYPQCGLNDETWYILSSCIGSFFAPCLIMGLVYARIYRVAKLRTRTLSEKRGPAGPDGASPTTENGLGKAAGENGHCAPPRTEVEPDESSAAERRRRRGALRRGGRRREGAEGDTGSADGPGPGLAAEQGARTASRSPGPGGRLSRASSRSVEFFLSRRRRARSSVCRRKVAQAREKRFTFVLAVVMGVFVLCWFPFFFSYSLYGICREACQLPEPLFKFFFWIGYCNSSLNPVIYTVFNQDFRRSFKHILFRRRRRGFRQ
T1 sequence (P19328 whole entry): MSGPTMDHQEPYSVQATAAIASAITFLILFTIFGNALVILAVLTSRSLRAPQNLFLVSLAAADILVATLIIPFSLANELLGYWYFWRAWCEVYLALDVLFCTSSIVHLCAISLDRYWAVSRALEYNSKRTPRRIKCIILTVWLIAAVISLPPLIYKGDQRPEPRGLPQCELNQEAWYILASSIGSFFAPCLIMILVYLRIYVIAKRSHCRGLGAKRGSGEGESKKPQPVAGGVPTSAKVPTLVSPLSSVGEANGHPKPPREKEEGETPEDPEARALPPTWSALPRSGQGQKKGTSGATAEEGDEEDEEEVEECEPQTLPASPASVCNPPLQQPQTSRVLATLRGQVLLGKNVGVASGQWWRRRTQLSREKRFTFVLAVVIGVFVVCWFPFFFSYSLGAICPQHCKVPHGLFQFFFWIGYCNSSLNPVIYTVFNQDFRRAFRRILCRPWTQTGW
T1 sequence (P22909 whole entry): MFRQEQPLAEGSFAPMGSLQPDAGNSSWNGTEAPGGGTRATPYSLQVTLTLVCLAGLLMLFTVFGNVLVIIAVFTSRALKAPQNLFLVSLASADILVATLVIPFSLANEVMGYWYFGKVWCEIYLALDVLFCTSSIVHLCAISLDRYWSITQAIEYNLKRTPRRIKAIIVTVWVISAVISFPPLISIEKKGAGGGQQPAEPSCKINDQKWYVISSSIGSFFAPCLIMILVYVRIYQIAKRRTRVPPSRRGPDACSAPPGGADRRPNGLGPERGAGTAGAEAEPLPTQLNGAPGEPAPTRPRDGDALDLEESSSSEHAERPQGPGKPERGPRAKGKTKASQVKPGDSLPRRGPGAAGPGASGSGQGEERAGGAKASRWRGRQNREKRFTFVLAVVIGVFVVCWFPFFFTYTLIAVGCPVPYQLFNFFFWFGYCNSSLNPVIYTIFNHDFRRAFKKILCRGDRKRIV

D(1A) dopamine receptor [2] = biological target: T2, D(1A) dopamine receptor (Rattus norvegicus, UniProt P18901); assay: Inhibition of specific binding of [3H]-SCH- 23390 to Dopamine receptor D1 in rat striatal membranes; Not active up to a concentration of 5 uM
T2 sequence (P18901 whole entry): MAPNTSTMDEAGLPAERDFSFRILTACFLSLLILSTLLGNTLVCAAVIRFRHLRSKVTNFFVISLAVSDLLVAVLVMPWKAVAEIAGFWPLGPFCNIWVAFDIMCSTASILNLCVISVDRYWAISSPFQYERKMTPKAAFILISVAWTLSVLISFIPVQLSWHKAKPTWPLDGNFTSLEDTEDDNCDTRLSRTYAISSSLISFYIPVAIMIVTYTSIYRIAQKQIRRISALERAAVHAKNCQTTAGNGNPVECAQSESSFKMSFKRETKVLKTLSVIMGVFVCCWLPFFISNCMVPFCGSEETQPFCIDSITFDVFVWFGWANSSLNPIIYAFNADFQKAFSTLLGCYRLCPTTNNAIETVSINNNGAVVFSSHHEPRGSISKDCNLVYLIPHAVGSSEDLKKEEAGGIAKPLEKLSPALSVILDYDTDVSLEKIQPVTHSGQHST
Method in brief: (§1)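 Competition radioligand binding in rat striatal membranes: D2 sites labelled with [3H]spiroperidol and D1 sites with [3H]SCH-23390. Inhibition of specific binding was measured. Three experiments, each in duplicate. Compounds were tested up to 5 μM, and those without binding at that level were scored not active.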

D(2) dopamine receptor [3] = biological target: T3, D(2) dopamine receptor (Rattus norvegicus, UniProt P61169); assay: Displacement of [3H]spiroperidol from Dopamine receptor D2 of rat striatal membranes; method in brief: as §1
T3 sequence (P61169 whole entry): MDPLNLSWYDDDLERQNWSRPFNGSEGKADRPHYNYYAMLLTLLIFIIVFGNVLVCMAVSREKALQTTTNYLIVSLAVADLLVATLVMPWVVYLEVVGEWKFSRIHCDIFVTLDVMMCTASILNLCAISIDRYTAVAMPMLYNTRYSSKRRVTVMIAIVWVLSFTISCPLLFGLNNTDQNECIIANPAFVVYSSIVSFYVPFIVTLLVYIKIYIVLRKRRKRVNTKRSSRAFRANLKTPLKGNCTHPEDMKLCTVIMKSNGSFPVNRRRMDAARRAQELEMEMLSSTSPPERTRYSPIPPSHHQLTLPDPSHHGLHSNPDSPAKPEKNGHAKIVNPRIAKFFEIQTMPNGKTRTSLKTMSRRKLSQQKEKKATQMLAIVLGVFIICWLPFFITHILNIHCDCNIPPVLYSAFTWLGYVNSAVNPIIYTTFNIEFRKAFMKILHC

[4] = biological target: T4, Adrenergic receptor alpha-1 (Rattus norvegicus, UniProt P15823+P23944+P43140); assay: Displacement of [3H]prazosin from Alpha-1 adrenergic receptor of rat cortical membranes
T4 sequence (P15823 whole entry): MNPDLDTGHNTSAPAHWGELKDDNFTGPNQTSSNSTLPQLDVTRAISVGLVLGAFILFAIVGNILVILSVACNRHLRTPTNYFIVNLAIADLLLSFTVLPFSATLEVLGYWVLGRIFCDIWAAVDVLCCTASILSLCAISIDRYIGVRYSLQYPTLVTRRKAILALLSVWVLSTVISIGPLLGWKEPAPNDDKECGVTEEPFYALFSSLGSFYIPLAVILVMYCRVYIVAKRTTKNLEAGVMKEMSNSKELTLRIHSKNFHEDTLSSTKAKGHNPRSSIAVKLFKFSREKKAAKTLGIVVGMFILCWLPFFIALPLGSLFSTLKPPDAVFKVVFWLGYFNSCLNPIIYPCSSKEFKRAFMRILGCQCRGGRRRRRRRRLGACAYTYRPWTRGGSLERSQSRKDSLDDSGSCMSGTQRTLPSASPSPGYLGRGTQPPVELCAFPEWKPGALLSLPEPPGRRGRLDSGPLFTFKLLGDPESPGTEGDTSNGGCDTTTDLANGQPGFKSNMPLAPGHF
T4 sequence (P23944 whole entry): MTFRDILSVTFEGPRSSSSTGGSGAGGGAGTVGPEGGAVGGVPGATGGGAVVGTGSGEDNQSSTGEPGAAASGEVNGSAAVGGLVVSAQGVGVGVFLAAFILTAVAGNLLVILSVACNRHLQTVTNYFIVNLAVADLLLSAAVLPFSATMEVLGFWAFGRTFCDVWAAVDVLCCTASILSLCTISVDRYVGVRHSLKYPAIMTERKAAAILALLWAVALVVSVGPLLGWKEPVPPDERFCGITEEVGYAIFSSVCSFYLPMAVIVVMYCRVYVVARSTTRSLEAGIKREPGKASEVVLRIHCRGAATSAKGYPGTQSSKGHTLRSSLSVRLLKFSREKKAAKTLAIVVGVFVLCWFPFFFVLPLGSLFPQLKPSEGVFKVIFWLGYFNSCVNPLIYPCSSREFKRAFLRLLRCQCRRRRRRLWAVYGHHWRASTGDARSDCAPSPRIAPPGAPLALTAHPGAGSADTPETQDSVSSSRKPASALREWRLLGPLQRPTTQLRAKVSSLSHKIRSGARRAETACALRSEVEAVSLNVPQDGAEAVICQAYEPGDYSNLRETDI
T4 sequence (P43140 whole entry): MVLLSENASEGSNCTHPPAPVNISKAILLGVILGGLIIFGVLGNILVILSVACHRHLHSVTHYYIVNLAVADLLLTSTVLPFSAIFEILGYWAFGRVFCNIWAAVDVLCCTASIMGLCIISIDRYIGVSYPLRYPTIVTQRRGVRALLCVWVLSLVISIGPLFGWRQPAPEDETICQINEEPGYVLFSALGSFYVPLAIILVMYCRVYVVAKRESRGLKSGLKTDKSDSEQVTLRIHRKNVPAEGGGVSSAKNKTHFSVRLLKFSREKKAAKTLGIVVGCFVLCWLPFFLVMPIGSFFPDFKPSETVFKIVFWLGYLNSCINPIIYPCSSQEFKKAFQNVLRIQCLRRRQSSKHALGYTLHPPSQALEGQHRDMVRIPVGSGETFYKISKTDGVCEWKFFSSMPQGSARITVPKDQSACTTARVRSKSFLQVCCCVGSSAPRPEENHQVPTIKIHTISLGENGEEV

[5] = biological target: T1, Adrenergic receptor alpha-2; assay: Displacement of [3H]rauwolscine from Alpha-2 adrenergic receptor of rat cortical membranes
D(1A) dopamine receptor [6] = biological target: T2, D(1A) dopamine receptor; assay: Displacement of [3H]-SCH- 23390 from Dopamine receptor D1 of rat striatal membranes; method in brief: as §1
D(2) dopamine receptor [7] = biological target: T3, D(2) dopamine receptor; assay: Inhibition of specific binding of [3H]spiroperidol to Dopamine receptor D2 in rat striatal membranes; method in brief: as §1
D(1A) dopamine receptor [8] = biological target: T2, D(1A) dopamine receptor; assay: Inhibition of specific binding of [3H]-SCH- 23390 to Dopamine receptor D1 in rat striatal membranes; NA= Not active up to a concentration of 5 uM; method in brief: as §1

SMILES	IC50 [1] [nM]	IC50 (D(1A) dopamine receptor [2])	IC50 (D(2) dopamine receptor [3])	IC50 [4] [nM]	IC50 [5] [nM]	IC50 (D(1A) dopamine receptor [6]) [nM]	IC50 (D(2) dopamine receptor [7]) [nM]	IC50 (D(1A) dopamine receptor [8])
C#CCN1CCC[C@@H]2c3cccc(O)c3CC[C@H]21	49	Not Active	Not Active	–	–	–	–	–
I/C=C/CN1CCCC2Cc3ccccc3CC21 (stereo not given)	–	–	Not Active	274	33	220	–	–
COc1cccc2c1CC[C@@H]1[C@@H]2CCCN1C/C=C/I	18	–	Not Active	508	–	270	–	–
Oc1cccc2c1CC1CCCN(C/C=C/I)C1C2 (stereo not given)	–	–	–	54	0.5	120	490	–
C#CCN1CCC[C@@H]2c3cccc(OC)c3CC[C@H]21	196	–	Not Active	497	–	–	–	Not Active
c1ccc2c(c1)CC[C@H]1NCCC[C@H]21	–	–	Not Active	–	154	–	–	Not Active
COc1cccc2c1CC1CCCN(C/C=C/I)C1C2 (stereo not given)	–	–	Not Active	43	226	80	–	–
COc1cccc2c1CC[C@H]1NCCC[C@H]21	55	–	Not Active	–	–	–	–	Not Active
C#CCN1CCC[C@@H]2c3ccccc3CC[C@H]21	–	–	Not Active	–	160	–	–	Not Active
C#CCN1CCCC2Cc3c(cccc3OC)CC21 (stereo not given)	–	–	Not Active	1850	197	–	–	Not Active
COc1cccc2c1CC1CCCNC1C2 (stereo not given)	–	–	Not Active	2200	67.5	–	–	Not Active
I/C=C/CN1CCC[C@@H]2c3ccccc3CC[C@H]21	128	–	Not Active	253	–	1900	–	–
C#CCN1CCCC2Cc3c(O)cccc3CC21 (stereo not given)	–	–	–	209	251	700	5110	–
Oc1cccc2c1CC[C@@H]1[C@@H]2CCCN1C/C=C/I	47	–	Not Active	225	–	1130	–	–
C#CCN1CCCC2Cc3ccccc3CC21 (stereo not given)	–	Not Active	Not Active	1300	142	–	–	–
NC1CCc2cc(O)c(O)cc2C1 (stereo not given)	–	–	–	–	–	–	700	–
c1ccc2c(c1)CC1CCCNC1C2 (stereo not given)	130	Not Active	Not Active	–	–	–	–	–
